The nature of assay [1]: Antitumor activity against human Panc89 cells assessed as reduction of viability at 10 ug/ml. It is filed as functional. The method, boiled down:
(§1)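 Viability was measured in the pancreatic tumor lines Colo357 and Panc89 and the colon tumor line HT29, with compound present at a final concentration of 10 µg/mL. The read-out is percent reduction in cell viability.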

Assay [2] concerns HT-29. The assay can be described thus: Antitumor activity against human HT29 cells assessed as reduction of viability at 10 ug/ml. It is filed as functional. In outline:
as §1

In assay [3] the test system is Escherichia coli. The assay can be described thus: Antimicrobial activity against Escherichia coli. The format is functional, organism-based.
Assay [4] deals with Pseudomonas fluorescens. The assay can be described thus: Antimicrobial activity against Pseudomonas fluorescens. The format is functional, organism-based.
For assay [5], the system named is Nakaseomyces glabratus. The assay can be described thus: Antimicrobial activity against Candida glabrata. It is filed as functional, organism-based.
The test system of assay [6] is COLO357. The assay can be described thus: Antitumor activity against human Colo357 cells assessed as reduction of viability at 10 ug/ml. It is filed as functional. The method, boiled down: as §1

Calls of active or inactive are those of the source. No cut-off for these calls is given here.

For `CCCCCCC(C)[C@@H]1CC(=O)NCC(=O)N[C@@H](C(C)C)C(=O)N[C@H](CC(C)C)C(=O)N[C@@H](C)C(=O)N[C@@H](Cc2ccccc2)C(=O)O1` (some centres not stated) [SCOPULARIDE A], the Activity is on record as 42% in assay [1], 37% in assay [2] and 36% in assay [6]. Moreover, the result in assay [3], in assay [4] and in assay [5] was inactive.

On to `CCCCC(C)[C@@H]1CC(=O)NCC(=O)N[C@@H](C(C)C)C(=O)N[C@H](CC(C)C)C(=O)N[C@@H](C)C(=O)N[C@@H](Cc2ccccc2)C(=O)O1` (some centres not stated) [SCOPULARIDE B], for which the results for the Activity in assay [1], in assay [2] and in assay [6] were 49%, 24% and 26%, respectively. The outcome in assay [3], in assay [4] and in assay [5] was inactive.

The values above are taken from ChEMBL document CHEMBL1157382, “Scopularides A and B, cyclodepsipeptides from a marine sponge-derived fungus, Scopulariopsis brevicaulis” (2008).
